SMARCA2 act: increases SMARCA2 function in MMTV reporter cells. activation, % at 9.1 µM. MG213 cells, MMTV-luciferase reporter, dexamethasone, overnight. 370,000 compounds, 1% hits; in the data active = activation above about 7.8%
MC4R antag cAMP: antagonists of human melanocortin 4 receptor (MC4R); MC4R-expressing cells, MTII-stimulated cAMP, LANCE TR-FRET; inhibition, % at 6.5 µM; 360,000 compounds, 0.48% hits; AID 540295;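 active = inhibition above its plate's cutoff, the mean of tested wells on that plate plus 3 SD, cut at about 29% in these data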
Target sequence (P32245 whole entry, looked up): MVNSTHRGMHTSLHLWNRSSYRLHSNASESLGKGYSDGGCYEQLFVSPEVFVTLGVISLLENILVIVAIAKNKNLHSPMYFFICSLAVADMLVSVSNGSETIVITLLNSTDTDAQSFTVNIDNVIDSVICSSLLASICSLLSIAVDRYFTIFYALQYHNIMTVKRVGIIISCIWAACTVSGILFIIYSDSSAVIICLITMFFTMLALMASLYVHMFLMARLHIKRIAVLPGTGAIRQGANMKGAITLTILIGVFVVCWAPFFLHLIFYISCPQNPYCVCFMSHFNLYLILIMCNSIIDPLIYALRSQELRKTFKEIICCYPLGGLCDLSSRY
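System: U2OS-MC4R stable cell line; Technique: Eu-cAMP/anti-cAMP TR-FRET, emission 671 nm; Repeats: single well per compound; Also added: Melanotan II; Dosing: one concentration, 6.5 µM nominal; Schedule: 30-min compound, 1-h challenge, 1-h detection, room temperature.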
F508del corr: correctors of CFTR F508del function in bronchial epithelial cells. activity (quench increase), % at 7.58 µM. CFBE cells, YFP halide quenching; stimulated with forskolin plus potentiator P3; % fluorescence drop versus neutral controls. 350,000 compounds, 0.36% hits;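 active = mean added fluorescence quench of at least 8% versus neutral control, with both replicates also reaching 8%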;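 note: cells transiently co-express mutant CFTR-F508del with the halide-sensitive YFP; corrector assay measuring rescue of mutant channel to the surface after 24 h compound exposure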
MC4R barr agon: human MC4R agonism via beta-arrestin; U2OS MC4R beta-arrestin complementation, luminescence; percent of melanotan II response, DMSO zero; AID 540308; 360,000 compounds, 0.98% hits; P32245; activation, % at 8.9 µM;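 active = activation above a per-plate cutoff, the mean activation of sample wells on that plate plus 3 SD, cut at about 8% in these data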
Of the large screens only hits and unclear results are named; the others gave an inactive call. Shown are actives, neighbours in structure and some others; about 2.1% of the full set was active somewhere.

O=C(CSc1ccccc1)Nc1nccs1	none
O=C(NCCN1CCOCC1)c1sc2cc(Cl)ccc2c1Cl	none
Cc1cccc(NC(=O)NC(C)CCc2ccccc2)c1 (configuration not stated)	none (no result: F508del corr)
CCOC(=O)[C@H](CCc1ccccc1)N[C@@H](C)C(=O)N1[C@H](C(=O)O)C[C@@H]2CCC[C@@H]21	F508del corr 12
CC(=O)Nc1ccc(NC(=O)CN(c2ccc(C34CC5CC(CC(C5)C3)C4)cc2)S(C)(=O)=O)cc1	MC4R barr agon 11 (no result: F508del corr)
CCCN(CCC)C(=O)c1cc2c(=O)[nH]c3ccc(C)cc3c2s1	none
COc1ccc2c3c(n(C)c2c1)[C@H](CO)N(C(=O)C1CCCC1)CC31CCN(CC2CCCC2)CC1	none (no result: SMARCA2 act, MC4R antag cAMP, MC4R barr agon)
CCCC(=O)Nc1ccc2c(c1)C(=O)N(C)C[C@@H](OC)[C@@H](C)CN(C(=O)c1ccncc1)[C@H](C)CO2	none (no result: SMARCA2 act, MC4R antag cAMP, MC4R barr agon)
C[C@H](CO)N1C[C@H](C)[C@H](CN(C)Cc2ccc(C(F)(F)F)cc2)Oc2ccc(NC(=O)Cn3cnnn3)cc2C1=O	none (no result: SMARCA2 act, MC4R antag cAMP, MC4R barr agon)
O=C(CN(Cc1ccccc1)S(=O)(=O)c1ccc(F)cc1)NCc1cccnc1	F508del corr 9.0
CCN1/C(=C\c2ccc3cc(C)ccc3[n+]2CC)Sc2cc(C)c(C)cc21	F508del corr 62
COc1ccc(NC(=O)c2c(NC(=O)CNCc3ccco3)sc3c2CCC3)c(OC)c1	none (no result: F508del corr)
Cc1ccc(-c2cc(C(F)(F)F)nn2-c2ccc(S(N)(=O)=O)cc2)cc1	MC4R barr agon 8.5
O=C(Nc1ccccc1)N1CCC(c2ccccc2)C1 (configuration not stated)	SMARCA2 act 7.8 (no result: F508del corr)
C[C@H]1CN([C@@H](C)CO)C(=O)c2cccc(N(C)C)c2O[C@@H]1CN(C)Cc1ccc(C(F)(F)F)cc1	none (no result: SMARCA2 act, MC4R antag cAMP, MC4R barr agon)
O=C(Nc1ccccc1)N1CC(=O)N2[C@@H](CO)[C@@H](c3ccc(C#CC4CCCC4)cc3)[C@@H]2C1	none (no result: SMARCA2 act, MC4R antag cAMP, MC4R barr agon)
CC(C)(C)C1COc2ccccc2N1C(=O)c1cccc(Cl)c1 (configuration not stated)	F508del corr 9.5
O=S(=O)(Nc1ccc(F)cc1Cl)c1ccc(-c2cnc(C3CC3)o2)cc1	F508del corr 14.0
Cc1cccc(C(=O)Nc2nnc(SCC(=O)NC3CC3)s2)c1	none
Cc1noc(C)c1NC(=O)N(C)C[C@H]1Oc2ccc(NC(=O)CCC(F)(F)F)cc2CC(=O)N([C@H](C)CO)C[C@@H]1C	none (no result: SMARCA2 act, MC4R antag cAMP, MC4R barr agon)
Cc1cc(C)c2c(N)c(C(=O)Nc3ccccc3Cl)sc2n1	MC4R barr agon 8.4
Cc1ccc(C)c(N2CCN(C(=O)CCS(=O)(=O)c3ccc4c(c3)CCN4C(=O)C3CC3)CC2)c1	SMARCA2 act 7.9
CO[C@H]1CN(C)C(=O)c2cc(NC(=O)C3CC3)ccc2OC[C@H](C)N(CCC(F)(F)F)C[C@@H]1C	none (no result: SMARCA2 act, MC4R antag cAMP, MC4R barr agon)
C[C@H]1CCCCO[C@H](CN(C)CC2CCCCC2)[C@@H](C)CN([C@@H](C)CO)C(=O)c2cc(NC(=O)Nc3ccc4c(c3)OCO4)ccc2O1	none (no result: SMARCA2 act, MC4R antag cAMP, MC4R barr agon)
Cc1noc(C)c1NC(=O)Nc1ccc2c(c1)CC(=O)N([C@H](C)CO)C[C@@H](C)[C@H](CN(C)C(=O)NC1CCCCC1)O2	none (no result: SMARCA2 act, MC4R antag cAMP, MC4R barr agon)
O=C(COC(=O)c1ccccc1)Nc1ccc(Cl)cn1	none
CCN(C(=O)COC(=O)c1cc2c(s1)CCCC2)c1c(N)n(Cc2ccccc2)c(=O)[nH]c1=O	F508del corr 15
CC1CCN(C(=O)c2ccc(S(=O)(=O)N3CCCCCC3)cc2)CC1	none
Cc1[nH]nc2nc(SCC(=O)NCCC3=CCCCC3)n(-c3ccc(Br)cc3)c(=N)c12	MC4R barr agon 48.9
Cc1cc(-n2c(SCC(=O)NCCC3=CCCCC3)nc3n[nH]c(C)c3c2=N)ccc1Cl	MC4R barr agon 15.4
C[C@@H]1CN([C@H](C)CO)C(=O)c2cccc(NC(=O)c3cnccn3)c2O[C@H]1CN(C)C	none (no result: SMARCA2 act, MC4R antag cAMP, MC4R barr agon)
COc1ccc(C(=O)c2sc3nc(-c4ccccc4)ccc3c2N)cc1	none (no result: SMARCA2 act, F508del corr)
O=C(N[C@H]1CC[C@H](CCNS(=O)(=O)c2ccccc2)O[C@H]1CO)c1cccnc1	none (no result: SMARCA2 act, MC4R antag cAMP, MC4R barr agon)
OC(CN1CCN(C(c2ccccc2)c2ccccc2)CC1)c1ccccc1 (configuration not stated)	MC4R barr agon 10.0 (no result: SMARCA2 act, F508del corr)
O=C(Cc1ccncc1)Nc1ccc2c(c1)[C@@H]1C[C@H](CC(=O)NC3CCCC3)O[C@@H](CO)[C@@H]1O2	none (no result: SMARCA2 act, MC4R antag cAMP, MC4R barr agon)
C[C@H]1CCCCO[C@H](CN(C)C(=O)CCC(F)(F)F)[C@@H](C)CN([C@@H](C)CO)C(=O)c2cc(NC(=O)c3ccccc3)ccc2O1	none (no result: SMARCA2 act, MC4R antag cAMP, MC4R barr agon)
CCOc1ccc2nc(N3C(=O)C(O)=C(C(=O)c4ccco4)C3c3ccco3)sc2c1 (configuration not stated)	SMARCA2 act 7.9
C/C=C/c1cnc2c(c1)C(=O)N([C@@H](C)CO)C[C@H](C)[C@H](CN(C)S(=O)(=O)c1ccccc1F)O2	none (no result: SMARCA2 act, MC4R antag cAMP, MC4R barr agon)
COc1cccc(NC(=O)COc2ccccc2)c1	SMARCA2 act 7.8
Cc1noc(C)c1NC(=O)N(C)C[C@@H]1Oc2ccc(NC(=O)CCC(F)(F)F)cc2C(=O)N([C@H](C)CO)C[C@@H]1C	none (no result: SMARCA2 act, MC4R antag cAMP, MC4R barr agon)
COc1ccc(C2C(O)C(c3c[nH]c4ccccc34)=NN2C(=O)CCl)cc1 (configuration not stated)	MC4R barr agon 16
C[C@@H]1CN([C@@H](C)CO)C(=O)c2cc(NS(=O)(=O)c3ccccc3)ccc2O[C@@H]1CN(C)C(=O)Nc1ccccc1	none (no result: SMARCA2 act, MC4R antag cAMP, MC4R barr agon)
CC(=O)Nc1cccc(NC(=O)CN2c3cccc4cccc(c34)S2(=O)=O)c1	F508del corr 24
COc1ccc([N+](=O)[O-])c(OC)c1C(=O)NC(=O)Nc1c(C)cccc1C	none
C#CCSc1nc(-c2ccccc2)cc(C(F)(F)F)c1C#N	none (no result: F508del corr)
Brc1ccc(/C=N/Nc2ccc3ccccc3n2)cc1	MC4R barr agon 11 (no result: F508del corr)
CCc1ccc(-c2nc(CN3CCC(C(=O)N4CCN(c5ccccc5)CC4)CC3)c(C)o2)cc1	MC4R barr agon 9.5 (no result: F508del corr)
COc1ccc(OCC(=O)Nc2ccc(Cl)cc2)cc1	none
CC1CCN(c2oc(-c3ccc(F)cc3)nc2C#N)CC1	SMARCA2 act 7.8
CC(=O)N(C)C[C@H]1Oc2cc(-c3ccccc3F)ccc2S(=O)(=O)N([C@H](C)CO)C[C@@H]1C	none (no result: SMARCA2 act, MC4R antag cAMP, MC4R barr agon)
C=CCN=c1scc(-c2ccc3c(c2)NC(=O)CO3)n1/N=C(\C)c1ccccn1	F508del corr 8.7
COc1ccccc1OCCNC(=O)CCNC(=O)c1ccccc1OC	F508del corr 24
